Experimental data: article PMC3057461 (Chemistry & biology, 2011)
Read-outs that look alike come from different tables or passages of the source.

Experiments:
[1] = biological target: DnaK-DnaJ complex (Escherichia coli, UniProt P0A6Y8); test: ATPase assay of the DnaK-DnaJ system; format: biochemical; settings: for effect on stimulatory activity of DnaJ on DnaK ATPase: DnaJ titration
[2] = biological target: DnaK (wild type) (Escherichia coli, UniProt P0A6Y8); test: Tryptophan fluorescence quench, apparent affinity of myricetin for DnaK; format: binding; settings: apparent affinity (Kapp), wild type DnaK 3 μM, ATP 1 mM
Procedure, shortened: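 Test compound was added at various concentrations to wild-type DnaK, read at 342 nm (Ex 295 nm) for tryptophan fluorescence quench. Conditions were 5 μM nucleotide-free DnaK alone, 5 μM DnaK with 2 mM ATP, or 3 μM DnaK with 1 mM ATP. Apo-DnaK was eluted from the ATP column with 1 M NaCl. DnaK-free controls were subtracted. Triplicates, ± SEM.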

[3] = biological target: DnaK K106A (Escherichia coli, UniProt P0A6Y8, K106A); test: Tryptophan fluorescence quench, DnaK K106A control mutant; format: binding
Procedure, shortened: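 DnaK alanine mutants were used at 3 μM with 1 mM ATP. Test compound was added at various concentrations, and quench of intrinsic tryptophan fluorescence was read at 342 nm (Ex 295 nm). Readings from controls lacking DnaK were subtracted, and apparent affinity was derived from the concentration series.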

[4] = biological target: T1, DnaK (Escherichia coli, UniProt P0A6Y8); test: Tryptophan fluorescence response of DnaK to ATP binding; settings: myricetin 100 μM, DnaK 5 μM, ATP 100 μM
T1 sequence (P0A6Y8 whole entry): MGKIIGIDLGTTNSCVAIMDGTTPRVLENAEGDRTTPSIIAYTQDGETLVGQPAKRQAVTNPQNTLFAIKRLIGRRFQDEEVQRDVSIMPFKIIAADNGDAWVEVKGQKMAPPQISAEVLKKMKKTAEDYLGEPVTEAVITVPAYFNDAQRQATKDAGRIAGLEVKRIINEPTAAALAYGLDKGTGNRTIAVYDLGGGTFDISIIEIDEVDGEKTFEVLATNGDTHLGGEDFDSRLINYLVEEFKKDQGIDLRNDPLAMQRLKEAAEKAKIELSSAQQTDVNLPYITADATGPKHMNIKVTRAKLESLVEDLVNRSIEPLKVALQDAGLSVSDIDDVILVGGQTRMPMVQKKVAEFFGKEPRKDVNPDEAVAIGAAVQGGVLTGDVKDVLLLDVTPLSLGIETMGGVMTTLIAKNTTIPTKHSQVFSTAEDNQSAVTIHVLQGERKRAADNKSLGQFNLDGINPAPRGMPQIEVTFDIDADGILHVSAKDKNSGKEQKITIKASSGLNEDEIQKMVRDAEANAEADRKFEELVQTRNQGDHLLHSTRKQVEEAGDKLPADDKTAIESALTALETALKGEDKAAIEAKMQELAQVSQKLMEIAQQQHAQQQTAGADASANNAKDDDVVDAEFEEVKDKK
Procedure, shortened: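 Apo-DnaK (6 μM) was preincubated with test compound (125 μM) for 1 h at 37 °C. Then 500 μM ATP or buffer (Tris, KCl, MgCl2, pH 7.4) was added as one-fifth of the final volume; these are pre-mix concentrations. Tryptophan emission was scanned from 300–400 nm at 295 nm excitation. Runs were done in triplicate.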

[5] = biological target: DnaJ (Escherichia coli, UniProt P08622); test: Isothermal calorimetry; format: binding; settings: DnaJ 10 μM; titrations noisy
Chain of DnaJ (P08622 whole entry, the tested form may be a part): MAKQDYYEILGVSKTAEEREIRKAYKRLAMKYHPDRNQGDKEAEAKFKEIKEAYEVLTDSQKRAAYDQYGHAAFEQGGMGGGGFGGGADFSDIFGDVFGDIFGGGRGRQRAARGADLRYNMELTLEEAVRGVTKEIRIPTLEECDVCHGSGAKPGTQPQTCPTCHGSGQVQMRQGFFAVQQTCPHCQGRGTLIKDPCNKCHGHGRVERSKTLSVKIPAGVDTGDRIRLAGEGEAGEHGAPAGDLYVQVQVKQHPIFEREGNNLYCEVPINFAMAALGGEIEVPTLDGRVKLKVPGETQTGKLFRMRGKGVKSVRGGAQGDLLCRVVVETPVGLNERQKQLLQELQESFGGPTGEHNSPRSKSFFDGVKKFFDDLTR

[6] = biological target: J domain (residues 2–108) (Escherichia coli, UniProt P08622); test: Isothermal calorimetry; format: binding; settings: truncated J domain residues 2–108
Chain of J domain (residues 2–108) (P08622 2-108): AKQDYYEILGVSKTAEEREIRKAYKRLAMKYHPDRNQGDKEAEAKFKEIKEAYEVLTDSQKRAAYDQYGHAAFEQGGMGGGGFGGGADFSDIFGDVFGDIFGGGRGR

[7] = biological target: T1, DnaK; test: Intrinsic ATPase activity of DnaK; format: biochemical
Procedure, shortened: (§1)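 ATP turnover was measured for purified E. coli DnaK (His-tag cleaved) in the established ATPase assay, alone or with the stimulating partner named. Results are means of triplicates ± SEM.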

[8] = biological target: DnaK-GrpE (Escherichia coli, UniProt P0A6Y8); test: GrpE-mediated stimulation of DnaK ATP turnover; format: biochemical
Chain of DnaK-GrpE (P0A6Y8 whole entry): as the sequence (P0A6Y8 whole entry) above
Procedure, shortened: as §1

[9] = biological target: T1, DnaK; test: Peptide substrate; format: biochemical; settings: model substrate NRLLLTG
Procedure, shortened: as §1

[10] = biological target: DnaK-J domain (Escherichia coli, UniProt P0A6Y8); test: J domain stimulation of DnaK ATP turnover; format: biochemical
Chain of DnaK-J domain (P0A6Y8 whole entry, the tested form may be a part): as the sequence (P0A6Y8 whole entry) above
Procedure, shortened: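 For J-domain-stimulated turnover, His-tagged DnaJ J domain (residues 2–108) was purified with an extra gel-filtration step and stored in Tris pH 7.5 with 150 mM KCl and 5 mM MgCl2. It was then run in the established DnaK ATPase assay. Results are means of triplicates ± SEM.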

[11] = biological target: DnaK-DnaJ-GrpE (Escherichia coli, UniProt P0A6Y8); test: ATPase assay of DnaK-DnaJ in the presence of GrpE; format: biochemical; settings: saturating GrpE (2 μM); DnaK 0.6 μM, DnaJ 1 μM
Chain of DnaK-DnaJ-GrpE (P0A6Y8 whole entry): as above
Procedure, shortened: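 Purified E. coli DnaK (0.6 μM) and DnaJ (1 μM), with His-tags cleaved, were run in the established ATPase assay with GrpE at 2 μM or a range of GrpE levels. Test compound was given as a dose series, and IC50 was taken from the dose response. Values are means of triplicates ± SEM.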

[12] = biological target: DnaK-DnaJ (Escherichia coli, UniProt P0A6Y8); format: binding
Chain of DnaK-DnaJ (P0A6Y8 whole entry): as above
Procedure, shortened: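 Firefly luciferase was partially digested and adsorbed onto microtiter wells. DnaK was added with DnaJ titrated, in the presence or absence of test compound. Bound DnaK was detected with an anti-DnaK antibody. Each point is the mean of triplicates ± SEM.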

[13] = biological target: DnaK-DnaJ interaction (Escherichia coli, UniProt P0A6Y8); test: DnaK-DnaJ interaction by FRET; format: binding; settings: for effect on binding of DnaJ to DnaK: ATP 2 mM
Chain of DnaK-DnaJ interaction (P0A6Y8 whole entry): as above

[14] = read-out: IC50 against the DnaK-DnaJ system, DnaK 0.6 μM, DnaJ 1 μM

Chain of DnaK-DnaJ complex (P0A6Y8 whole entry, one chain of several): as the sequence (P0A6Y8 whole entry) above

Compound: COc1cc(O)c2c(=O)c(O)c(-c3ccc(O)c(O)c3)oc2c1 [rhamnetin]
- activity against DnaK-DnaJ ([1]; DnaK 0.6 μM, DnaJ 1 μM): inactive

Compound: O=C(O[C@@H]1Cc2c(O)cc(O)cc2O[C@@H]1c1ccc(O)c(O)c1)c1cc(O)c(O)c(O)c1 [ECG, epicatechin-3-gallate]
- IC50 [1]: 6 ± 0.9 µM

Compound: O=c1c(O)c(-c2cc(O)c(O)c(O)c2)oc2cc(O)cc(O)c12 [myricetin]
- IC50 [1]: 14.5 µM
- inhibition (up to, maximal) ([1]; DnaK 0.6 μM, DnaJ 1 μM): up to 75%
- effect on stimulatory activity of DnaJ on DnaK ATPase ([1]; myricetin 50 μM): dramatically weakened
- effect on stimulatory activity of DnaJ on DnaK ATPase ([1]; myricetin 200 μM): completely suppressed
- inhibition at 200 µM ([1]; read-out: percent inhibition): 75%
- Kd [2]: 55 ± 7 µM
- Kd [3]: 43 ± 5 µM
- tryptophan fluorescence response to ATP binding [4]: responded normally
- binding to DnaJ by ITC [5]: no apparent affinity
- binding to J domain by ITC [6]: failed to bind
- effect on intrinsic ATPase activity of DnaK [7]: no effect
- effect on stimulation of DnaK by GrpE [8]: did not influence
- effect on peptide-mediated stimulation of ATP turnover [9]: no effect
- effect on J domain stimulatory activity [10]: able to block
- apparent affinity of myricetin in the presence of DnaJ and GrpE [11]: significantly enhanced
- decrease of maximal amount of bound DnaK ([12]; 20 μM myricetin): approximately 40%
- amount of DnaJ required to promote DnaK binding to luciferase ([12]; 20 μM myricetin (62 nM without compound)): 1 µM
- weakening of Kapp between DnaJ and DnaK ([13]; 25 μM myricetin, Kapp approx. 560 nM without compound): 5.3 fold
- effect on binding of DnaJ to DnaK [13]: significantly reduced

Compound: O=c1c(O)c(-c2ccc(O)cc2)oc2cc(O)cc(O)c12 [kaempferol]
- IC50 [1]: > 200 µM

Compound: O=c1c(O)c(-c2ccc(O)c(O)c2)oc2cc(O)cc(O)c12 [quercetin]
- IC50 [1]: 27.6 µM
- inhibition (up to, maximal) ([1]; DnaK 0.6 μM, DnaJ 1 μM): up to 67%

Compound: COc1cc(OC)c2c(=O)c(O)c(-c3ccc(OC)c(OC)c3)oc2c1 [QTE, quercetin tetramethyl (5,7,3′,4′) ether]
- IC50 [1, 14]: > 200 µM

Compound: O=c1cc(-c2cc(O)c(O)c(O)c2)oc2cc(O)cc(O)c12 [hieracin]
- IC50 [1, 14]: 28.2 µM

Compound: O=c1cc(-c2ccc(O)c(O)c2)oc2cc(O)cc(O)c12 [luteolin]
- IC50 [1]: 9.4 µM

Compound: (±)-catechin
- effect on binding of DnaJ to DnaK [13]: did not inhibit
